Laboratory results published in ChEMBL document CHEMBL1166006, “Bacterial transferase MraY inhibitors: synthesis and biological evaluation” (Bioorg Med Chem, 2010).
Activity calls are given as the source filed them. The calls are words filed in the database; no cut-off is given here.

What was measured:
[1] = molecular target: T1, Phospho-N-acetylmuramoyl-pentapeptide-transferase (Bacillus subtilis (strain 168), UniProt Q03521); experiment: Inhibition of Bacillus subtilis transferase MraY after 30 mins
T1 sequence (Q03521 whole entry): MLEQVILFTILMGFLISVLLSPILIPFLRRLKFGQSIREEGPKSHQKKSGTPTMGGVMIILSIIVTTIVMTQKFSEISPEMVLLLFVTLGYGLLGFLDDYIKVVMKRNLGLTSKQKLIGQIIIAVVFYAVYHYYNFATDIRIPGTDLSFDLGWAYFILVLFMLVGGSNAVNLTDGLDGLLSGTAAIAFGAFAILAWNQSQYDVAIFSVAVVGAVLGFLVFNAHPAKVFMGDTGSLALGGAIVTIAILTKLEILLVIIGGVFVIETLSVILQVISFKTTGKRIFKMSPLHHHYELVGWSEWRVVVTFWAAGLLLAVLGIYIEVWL
Outline: (§1)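 Enzyme addition started the reaction, which ran 30 min at 37 °C and was stopped by 1 min at 100 °C. Radioactive spots were quantified by scanner. Residual activity (screen at 2 mM) and IC₅₀ were calculated against an inhibitor-free control; mean of triplicates.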

Escherichia coli = experiment: Inhibition of Escherichia coli MurG at 1 mM after 30 mins
Outline: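 MurG from E. coli was assayed in final 200 mM Tris–HCl pH 7.5, 10 mM MgCl₂, UDP-[¹⁴C]GlcNAc, lipid I analogue and 35% (v/v) DMSO. The reaction ran 30 min at 37 °C and was stopped by boiling 3 min, then lyophilised. The residue was taken up in 2-propanol/ammonium hydroxide/water (6:3:1), which was also the chromatography mobile phase. Radioactive spots were quantified by scanner.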

[2] = molecular target: T2, Phospho-N-acetylmuramoyl-pentapeptide-transferase (Bacillus subtilis (strain 168)) (UniProt Q03521); experiment: Inhibition of Bacillus subtilis transferase MraY assessed as residual activity at 2 mM after 30 mins; outline: as §1
T2 sequence (whole entry): T1 sequence (Q03521 whole entry)

Row | IC50 [1] | inhibition (Escherichia coli) | Activity [2] | SMILES
1 | 580 µM | inactive |  | NC[C@H]1O[C@@H](OC[C@H]2O[C@@H](Cn3ccc(=O)[nH]c3=O)[C@@H](O)[C@@H]2O)[C@H](O)[C@@H]1O
2 | 1790 µM | inactive |  | N=C(N)NC[C@H]1O[C@@H](OC[C@H]2O[C@@H](Cn3ccc(=O)[nH]c3=O)[C@@H](O)[C@@H]2O)[C@H](O)[C@@H]1O
3 | 595 µM | inactive |  | NCc1cn(C[C@H]2O[C@@H](OC[C@H]3O[C@@H](Cn4ccc(=O)[nH]c4=O)[C@@H](O)[C@@H]3O)[C@H](O)[C@@H]2O)nn1
4 | 600 µM | inactive |  | N=C(N)NCc1cn(C[C@H]2O[C@@H](OC[C@H]3O[C@@H](Cn4ccc(=O)[nH]c4=O)[C@@H](O)[C@@H]3O)[C@H](O)[C@@H]2O)nn1
5 | 820 µM | inactive |  | O=C(NCc1cn(C[C@H]2O[C@@H](OC[C@H]3O[C@@H](Cn4ccc(=O)[nH]c4=O)[C@@H](O)[C@@H]3O)[C@H](O)[C@@H]2O)nn1)[C@@H]1CCCN1
6 |  | inactive | 61% | O=C(NC[C@H]1O[C@@H](OC[C@H]2O[C@@H](Cn3ccc(=O)[nH]c3=O)[C@@H](O)[C@@H]2O)[C@H](O)[C@@H]1O)[C@@H]1CCCN1
